Assay results taken from article PMC3996760 (Brain research, 2014).
Entries after “also recorded” stand apart in the source; their conditions may differ. Like-named read-outs stand apart in the source and are kept apart here.

Experiments:
male Wistar rats [1] = experiment: Peripheral nerve injury model; type: in vivo
[2] = Quantification in rat plasma and brain tissue; type: in vivo, Wistar rats; conditions: for brain estimated free concentration: total × free fraction
male Wistar rats [3] = experiment: Elevated plus maze test; type: in vivo; conditions: for EPM % time on open arms / EPM number of closed arm entries: mean ± SEM
Summary of the method: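 Maze 50 cm high, closed arms lit at 10 lux red. Rat placed centrally facing an enclosed arm and video-tracked for 5 min. Arm entry scored at 80% body crossing. One-way ANOVA; ANCOVA for % open-arm time with closed-arm entries as covariate; n=7.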

male Wistar rats [4] = experiment: Grip strength test; type: in vivo; conditions: for GS grip strength: mean ± SEM
Summary of the method: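 At 20 min post-dose, rats gripped a trapezoid wire grid on a grip-strength meter with their front paws and were lifted by the tail with increasing firmness until release. n=8 per group; one-way ANOVA.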

male Wistar rats [5] = experiment: Open field test; type: in vivo; conditions: for OF total distance: 15 min; for OF total distance / OF % time in central zone: mean ± SEM; for OF % time in central zone: first 5 min
α1β3γ2 GABAA receptors = α1β3γ2 GABAA receptors (Rattus norvegicus, UniProt P18508+P62813); type: cell-based; conditions: for in vitro efficacy: GABA EC3
male Wistar rats [6] = experiment: Spontaneous locomotor activity test; type: in vivo; conditions: for SLA total distance: 30 min recording, mean ± SEM
male Wistar rats [7] = experiment: Morris water maze test; type: in vivo; conditions: acquisition, mean ± SEM
Summary of the method: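 Pool 200 cm diameter, 23 °C water, platform submerged 2 cm. Four trials per block, max 120 s each, 60 s intertrial interval, pseudorandom starts. Escape latency video-tracked and averaged per rat per day; n=7.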

male Wistar rats [8] = experiment: Rotarod test; type: in vivo; conditions: for RR time on rotarod: max 120 s, mean ± SEM
[9] = ref Munro et al., 2008, cited from earlier work

Sequence of α1β3γ2 GABAA receptors (P62813 28-455): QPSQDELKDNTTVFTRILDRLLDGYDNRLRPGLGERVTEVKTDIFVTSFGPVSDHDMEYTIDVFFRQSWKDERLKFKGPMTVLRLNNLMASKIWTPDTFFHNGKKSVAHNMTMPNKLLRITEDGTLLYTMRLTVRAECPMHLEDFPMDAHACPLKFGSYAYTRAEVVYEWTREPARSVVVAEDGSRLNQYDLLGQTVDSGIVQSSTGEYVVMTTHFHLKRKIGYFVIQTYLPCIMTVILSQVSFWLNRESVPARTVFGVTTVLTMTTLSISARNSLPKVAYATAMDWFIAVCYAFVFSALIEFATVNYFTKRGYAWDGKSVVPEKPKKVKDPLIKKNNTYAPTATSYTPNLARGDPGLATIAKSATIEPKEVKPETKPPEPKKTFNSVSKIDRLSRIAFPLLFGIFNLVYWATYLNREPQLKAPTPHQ
Sequence of α1β3γ2 GABAA receptors (P18508 39-466): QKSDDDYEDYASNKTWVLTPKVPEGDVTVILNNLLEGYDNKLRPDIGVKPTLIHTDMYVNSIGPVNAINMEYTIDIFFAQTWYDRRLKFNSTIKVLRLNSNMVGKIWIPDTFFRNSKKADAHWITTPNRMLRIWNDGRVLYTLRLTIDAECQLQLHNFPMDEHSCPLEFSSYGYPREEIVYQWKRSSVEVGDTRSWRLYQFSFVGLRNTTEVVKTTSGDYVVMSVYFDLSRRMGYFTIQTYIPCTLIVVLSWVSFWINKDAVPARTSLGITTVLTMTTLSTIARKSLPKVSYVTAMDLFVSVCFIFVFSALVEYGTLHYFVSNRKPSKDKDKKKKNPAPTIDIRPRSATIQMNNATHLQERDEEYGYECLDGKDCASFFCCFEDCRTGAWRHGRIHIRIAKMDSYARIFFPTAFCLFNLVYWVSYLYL
Sequence of α1β3γ2 GABAA receptors (P63079 26-473 partner): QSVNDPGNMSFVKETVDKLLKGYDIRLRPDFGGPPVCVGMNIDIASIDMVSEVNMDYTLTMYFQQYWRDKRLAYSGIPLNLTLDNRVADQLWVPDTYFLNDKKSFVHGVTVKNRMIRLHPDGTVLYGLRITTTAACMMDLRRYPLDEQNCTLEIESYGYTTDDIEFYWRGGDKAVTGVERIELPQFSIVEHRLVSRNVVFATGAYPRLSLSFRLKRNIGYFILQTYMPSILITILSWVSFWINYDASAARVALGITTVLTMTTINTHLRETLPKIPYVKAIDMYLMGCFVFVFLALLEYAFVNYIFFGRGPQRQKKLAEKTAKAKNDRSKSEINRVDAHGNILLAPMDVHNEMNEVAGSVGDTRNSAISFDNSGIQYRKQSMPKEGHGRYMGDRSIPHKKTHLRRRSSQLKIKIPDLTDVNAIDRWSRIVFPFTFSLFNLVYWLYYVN

Which “effect of Treatment on paw withdrawal threshold 48 h after surgery” value (male Wistar rats [1]; 10 mg/kg, one to three doses, p=0.157) does the source give for `C[C@@H]1N=C(c2ccccc2F)c2cc(Br)ccc2NC1=O` [SH-I-048A, (S)-7-bromo-5-(2-fluorophenyl)-3-methyl-1Hbenzo[e][1,4]diazepin-2(3H)-one] here?
The value was “no significant effect”.

What about the “paw withdrawal threshold 24 h after injury vs solvent” value (male Wistar rats [1]; three doses of 10 mg/kg (0, 12, 23 h), p=0.015) of the same compound?
Its value is “significantly higher paw withdrawal threshold; also recorded: reversed mechanical hyperalgesia”.

And the brain total concentration ([2]; 0.5 mg/kg i.p., 20 min)?
Its brain total concentration is 231.12 ± 52.27 nmol/kg.

And the “brain estimated free concentration” value ([2]; 0.5 mg/kg i.p., 20 min)?
Its value is 3.26 nmol/kg.

What about the brain total concentration ([2]; 2 mg/kg i.p., 20 min) of the same compound?
The brain total concentration was 750.59 ± 307.14 nmol/kg.

What about the “brain estimated free concentration” value ([2]; 2 mg/kg i.p., 20 min) of the same compound?
Its value is 10.60 nmol/kg.

And the brain total concentration ([2]; 2 mg/kg i.p., 60 min)?
Its brain total concentration is 739.37 ± 182.94 nmol/kg.

And the “brain estimated free concentration” value ([2]; 2 mg/kg i.p., 60 min)?
The value was 10.45 nmol/kg.

What about the brain total concentration ([2]; 10 mg/kg i.p., 20 min) of the same compound?
Its brain total concentration is 2096.33 ± 858.32 nmol/kg.

And the “brain estimated free concentration” value ([2]; 10 mg/kg i.p., 20 min)?
Its value is 29.62 nmol/kg.

And the brain total concentration ([2]; 10 mg/kg i.p., 60 min)?
The brain total concentration was 1035.23 ± 421.19 nmol/kg.

What about the “brain estimated free concentration” value ([2]; 10 mg/kg i.p., 60 min) of the same compound?
The value was 14.63 nmol/kg.

What about the “EPM % time on open arms” value (male Wistar rats [3]; 10 mg/kg i.p.) of the same compound?
Its value is 67.43 ± 12.34 %.

What about the “EPM number of closed arm entries” value (male Wistar rats [3]; 10 mg/kg i.p.) of the same compound?
The value was 4.00 ± 1.23.

What about the “influence on EPM parameters, preliminary study” value (male Wistar rats [3]; 0.5 and 2 mg/kg, data not shown) of the same compound?
The value was “devoid of any influences”.

What about the “effect of treatment on number of closed arm entries” value (male Wistar rats [3]; 2, 5 and 10 mg/kg, one-way ANOVA p=0.072) of the same compound?
Its value is “no significant effect”.

What about the “effect of treatment on percentage of time spent on open arms” value (male Wistar rats [3]; 2, 5 and 10 mg/kg, one-way ANOVA p=0.095) of the same compound?
Its value is “not significant”.

And the GS grip strength (male Wistar rats [4]; 10 mg/kg i.p.)?
Its GS grip strength is 2588.83 ± 169.52 g/kg.

What about the “effect on grip strength vs solvent” value (male Wistar rats [4]; 2, 5 and 10 mg/kg, p=0.002, p<0.001, p=0.002) of the same compound?
The value was “significant muscle relaxation”.

And the OF total distance (male Wistar rats [5]; 10 mg/kg i.p.)?
Its OF total distance is 15.39 ± 5.35 m.

What about the “OF % time in central zone” value (male Wistar rats [5]; 10 mg/kg i.p.) of the same compound?
Its value is 30.01 ± 15.49%.

What about the “effect on total distance traveled in open field vs solvent” value (male Wistar rats [5]; 10 mg/kg only, Dunnett p<0.001) of the same compound?
Its value is “significantly decreased”.

What about the “effect on percent of time spent in the central zone” value (male Wistar rats [5]; 0.2, 0.5, 2 and 10 mg/kg, p=0.669) of the same compound?
Its value is “not significantly affected”.

What about the in vitro efficacy (α1β3γ2 GABAA receptors; concentration 1 nM) of the same compound?
The in vitro efficacy was 124%.

What about the in vitro efficacy (α1β3γ2 GABAA receptors; concentration 10 nM) of the same compound?
Its in vitro efficacy is 256%.

And the “approximated potentiation at estimated in vivo free brain concentration” value (α1β3γ2 GABAA receptors; free concentration 3.26 nM (0.5 mg/kg i.p., 20 min), linear interpolation)?
The value was 157%.

What about the SLA total distance (male Wistar rats [6]; 10 mg/kg i.p.) of the same compound?
The SLA total distance was 6.42 ± 2.26 m.

And the “influence on total distance traveled during 30 min” value (male Wistar rats [6]; 2, 5 and 10 mg/kg, one-way ANOVA p=0.061)?
The value was “did not reach statistical significance”.

And the “distance traveled in second 5-min bin (5–10 min) vs solvent” value (male Wistar rats [6]; 5 and 10 mg/kg, p=0.017 and p=0.008)?
The value was “traveled shorter distances than the solvent-treated animals”.

And the “MWM latency Day 1” value (male Wistar rats [7]; 10 mg/kg i.p. daily)?
The value was 102.11 ± 9.11 s.

What about the “MWM latency Day 2” value (male Wistar rats [7]; 10 mg/kg i.p. daily) of the same compound?
The value was 88.52 ± 9.40 s.

And the “MWM latency Day 3” value (male Wistar rats [7]; 10 mg/kg i.p. daily)?
Its value is 62.98 ± 14.13 s.

What about the “MWM latency Day 4” value (male Wistar rats [7]; 10 mg/kg i.p. daily) of the same compound?
Its value is 53.39 ± 14.74 s.

And the “MWM latency Day 5” value (male Wistar rats [7]; 10 mg/kg i.p. daily)?
Its value is 42.65 ± 13.99 s.

And the “RR time on rotarod” value (male Wistar rats [8]; 10 mg/kg i.p.)?
Its value is 0.25 ± 0.16 s.

With `CN1C(=O)CN=C(c2ccccc2)c2cc(Cl)ccc21` [diazepam, reference compound] as the compound, how does the “EPM % time on open arms” value (male Wistar rats [3]; 2 mg/kg i.p.) read?
Its value is 76.67 ± 6.67 %.

And the “EPM number of closed arm entries” value (male Wistar rats [3]; 2 mg/kg i.p.)?
The value was 4.09 ± 0.77.

What about the GS grip strength (male Wistar rats [4]; 2 mg/kg i.p.) of the same compound?
The GS grip strength was 1722.50 ± 197.65 g/kg.

And the OF total distance (male Wistar rats [5]; 2 mg/kg i.p.)?
Its OF total distance is 24.50 ± 5.34 m.

What about the “OF % time in central zone” value (male Wistar rats [5]; 2 mg/kg i.p.) of the same compound?
Its value is 3.09 ± 1.15%.

And the SLA total distance (male Wistar rats [6]; 2 mg/kg i.p.)?
Its SLA total distance is 7.17 ± 1.13 m.

What about the “MWM latency Day 1” value (male Wistar rats [7]; 2 mg/kg i.p. daily) of the same compound?
Its value is 103.45 ± 10.64 s.

What about the “MWM latency Day 2” value (male Wistar rats [7]; 2 mg/kg i.p. daily) of the same compound?
The value was 92.82 ± 6.40 s.

What about the “MWM latency Day 3” value (male Wistar rats [7]; 2 mg/kg i.p. daily) of the same compound?
The value was 77.83 ± 15.52 s.

And the “MWM latency Day 4” value (male Wistar rats [7]; 2 mg/kg i.p. daily)?
The value was 59.02 ± 9.78 s.

And the “MWM latency Day 5” value (male Wistar rats [7]; 2 mg/kg i.p. daily)?
Its value is 56.40 ± 10.20 s.

And the “effect on hind paw hypersensitivity” value ([9]; highest dose tested (10 mg/kg))?
The value was “able to attenuate hind paw hypersensitivity”.

What about the “RR time on rotarod” value (male Wistar rats [8]; 2 mg/kg i.p.) of the same compound?
Its value is 41.70 ± 9.79 s.

With `Cc1ccc(-c2nc3ccc(C)cn3c2CC(=O)N(C)C)cc1` [zolpidem] as the compound, how does the “activity in chronic constriction injury model” value [9] read?
Its value is “completely inactive”.

For `CC(C)(C)OC(=O)c1cc2c(cn1)[nH]c1ccccc12` [β-CCt, t-butyl-β-carboline-3-carboxylate], which “effect of adding β-CCt on latency to fall from the revolving rod” value (male Wistar rats [8]; β-CCt 30 mg/kg added to 10 and 25 mg/kg SH-I-048A, 0.5, 1 and 1.5 h) is on record?
Its value is “increased latency to fall”.
